VIM-2 inhibitor: blocks Pseudomonas aeruginosa VIM-2 metallo-beta-lactamase. purified VIM-2, nitrocefin hydrolysis, epi-absorbance fluorescence. hit rate 0.89% among 290,000. AID 1527. inhibition, % at 5.6 µM;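 active means inhibition above the mean of all tested compounds plus 3 SD, cutoff set per screening run, cut at about 7.5% in these data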;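 further: red hydrolysis product quenches plate fluorescence so inhibitors raise well fluorescence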
PHOSPHO1 block: PHOSPHO1 (human) inhibition. Q8TCT1. recombinant PHOSPHO1, absorbance phosphatase assay. inhibition, % at 13.3 µM. hit rate 1.1% among 290,000; in the data active means inhibition above about 60%
Target sequence (Q8TCT1 whole entry, looked up): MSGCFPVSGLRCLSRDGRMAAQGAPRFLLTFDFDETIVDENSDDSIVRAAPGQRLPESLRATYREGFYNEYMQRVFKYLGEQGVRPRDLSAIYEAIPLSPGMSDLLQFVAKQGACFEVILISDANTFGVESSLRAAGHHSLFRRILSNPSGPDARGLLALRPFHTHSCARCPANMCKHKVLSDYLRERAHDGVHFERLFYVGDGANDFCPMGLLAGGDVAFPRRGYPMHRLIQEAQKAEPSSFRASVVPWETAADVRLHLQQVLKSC
PvdQ acylase: blocks Pseudomonas aeruginosa PvdQ acylase activity; inhibition, % at 10 µM; AID 488965; hit rate 0.063% among 340,000; purified PvdQ acylase, fluorescence plate reader; in the data active means inhibition above about 30%, passing the limit was not always enough
IMP-1 inh: blocks Pseudomonas aeruginosa IMP-1 metallo-beta-lactamase; purified IMP-1, nitrocefin hydrolysis, epi-absorbance fluorescence; inhibition, % at 5.6 µM; AID 1556; hit rate 0.45% among 290,000;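 active means inhibition above the mean plus 3 SD of all compounds in the same screening run, cut at about 4.5% in these data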
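Assay system: purified IMP-1; Quantity: IMP-1 0.2 nM before substrate addition; Medium: HEPES buffer pH 7.1 with ZnSO4 and Brij 35; Incubation: 15 min enzyme–compound preincubation, then 25 min nitrocefin reaction, 25 °C; Signal: fluorescence quenching readout, ex 480/em 530 nm; Controls: DMSO with and without IMP-1; Repeats: singlicate testing.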
CR mimetic SO: caloric restriction mimetics inhibiting age-related superoxide in yeast; S. cerevisiae aged cells, superoxide DHE fluorescence; hits give low values; superoxide response (% of plate mean), % at 10 µM; hit rate 0.18% among 330,000;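 active means superoxide response under a set limit, about three screen SD below normal, cut at about 65% in these data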;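 further: yeast aged for seven days with compound at 30 °C before DHE staining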
Each line names hits and unclear results; the compound was inactive in the other large screens. A selection: hits, their analogues and other compounds. The true share with any hit is near 2.2%.

CC(C)(C)S(=O)(=O)N1Cc2cc(=O)n(Cc3ccccc3)c(CCO)c2[C@H]1CCO	none (no result: VIM-2 inhibitor, PHOSPHO1 block, IMP-1 inh, CR mimetic SO)
COc1cc(/C=N/Nc2nn3cnnc3c3ccccc23)ccc1O	none
COc1cccc(C(=O)N2CCN(Cc3ccccc3Br)CC2)c1	IMP-1 inh 7.4
Cc1ccc(C(=O)OCC(=O)Nc2sc3c(c2C#N)CCCCC3)cc1NC(=O)c1ccco1	none
Cc1cccc2cc(CN(CCCN(C)C)C(=S)NCCc3ccccc3)c(=O)[nH]c12	none
C[C@@H]1[C@H](O)C[C@@]23COC(=O)C2=CCCC3[C@@]1(C)CCC1COC(=O)C1 (stereo partly drawn)	none (no result: VIM-2 inhibitor, PHOSPHO1 block, IMP-1 inh)
Cc1coc2c(C)c3oc(=O)c(CCC(=O)NCCN4CCOCC4)c(C)c3cc12	VIM-2 inhibitor 8.2
O=C(COC(=O)c1n[nH]c2ccccc12)c1cccc(Br)c1	PHOSPHO1 block 61
O=C(O)/C=C/C(=O)Nc1ccc(OC(F)F)cc1	none
Cc1ccc(/C=N/Nc2cccc3cccnc23)c(O)c1	PHOSPHO1 block 97.5
Cc1ccc(CNC(=O)CC(C)S(=O)(=O)c2ccc3c(c2)NC(=O)C(C)S3)cc1 (stereo not drawn)	none
Nc1ccc(Br)c2c1C(=O)c1ccccc1C2=O	VIM-2 inhibitor 10.1 (no result: PvdQ acylase)
Cc1cccc2cc3c(nc12)SC(=NCC1CCCO1)N(Cc1ccco1)C3 (stereo not drawn)	PHOSPHO1 block 73.5
Nc1nc(-c2ccco2)c(-c2ccco2)s1	PHOSPHO1 block 88
Cc1nn(-c2ccccc2)c(Cl)c1/C=C1\SC(=S)N(CCCCCC(=O)O)C1=O	none
Cc1cc(C)c2[nH]c(=O)c(CN(Cc3cccnc3)C(=S)NCCCN(C)C)cc2c1	VIM-2 inhibitor 9.3
Cc1c(O)c(CN2CCCC2)cc2c3c(c(=O)oc12)CCC3	VIM-2 inhibitor 9.6
CN(C)CCn1c(SCc2ccccc2C#N)nc2c(sc3ccccc32)c1=O	VIM-2 inhibitor 10
CC1(C)Oc2ccc3ccc(=O)oc3c2/C(=C/O)C1=O	none
COC(=O)c1sc(-c2cccs2)cc1N	IMP-1 inh 13
Cc1cc(=O)[nH]c2ccc(S(=O)(=O)NCc3ccccc3)cc12	PHOSPHO1 block 63
Cc1ccc(CNC(=O)c2cc3c(=O)n(C)c4ccccc4c3n2C)cc1	none
CCC(C)(C)NC(=O)C(c1ccccc1)N(Cc1cccs1)C(=O)Cn1nnc2ccccc21 (stereo not drawn)	none (no result: PHOSPHO1 block)
Cc1cc(-n2ccnc2)n2c(nc3ccccc32)c1C#N	VIM-2 inhibitor 7.7
CC(O)CNc1nc2ccccc2n1CC(=O)NCC(F)(F)F (stereo not drawn)	PHOSPHO1 block 73
COc1ccc(N=C(c2ccccc2)c2c(C)[nH]n(-c3ccccc3)c2=O)c(OC)c1	none
O=S(=O)(Nc1nc2ccccc2nc1Nc1cccc(S(=O)(=O)N2CCCCC2)c1)c1ccccc1	none
COc1ccc(C(=O)NC(=S)NNC(=O)c2ccco2)cc1	none
CCCCN(C(=O)C(C)Oc1ccc(Br)cc1)c1c(N)n(Cc2ccccc2)c(=O)[nH]c1=O (stereo not drawn)	none
Cc1c(O)ccc(NS(=O)(=O)c2ccccc2)c1C	none
O=C(CSCCO)Nc1cccc(C(F)(F)F)c1	none
CC(C)c1cccc(C(C)C)c1NC(=O)CN1C(=O)NC2(CCCCCCC2)C1=O	none (no result: VIM-2 inhibitor, PHOSPHO1 block, IMP-1 inh)
CCCCN(C)CCNC(=O)c1nn(-c2ccc(OC)cc2)c(=O)c2c1c1ccccc1n2C	VIM-2 inhibitor 8.3
CNc1ccc(/C=C(\CCC(=O)O)c2nc3ccccc3s2)cc1[N+](=O)[O-]	VIM-2 inhibitor 11
CC(C)CN(C(=O)COC(=O)c1cccc2ccccc12)c1c(N)n(Cc2ccccc2)c(=O)[nH]c1=O	none (no result: VIM-2 inhibitor, PHOSPHO1 block, IMP-1 inh)
CC1(C)Oc2ccc3ccc(=O)oc3c2-c2cnoc21	PHOSPHO1 block 95
COc1ccc(-c2ccc(=O)n(Cc3ccccc3)n2)cc1	none (no result: PHOSPHO1 block)
Cc1c(CC(=O)O)c(=O)oc2c(C)c3occ(-c4ccc(Br)cc4)c3cc12	VIM-2 inhibitor 8.9
O=C(CSc1nc(-c2ccc(F)cc2)cs1)NC(=O)NCc1ccco1	PHOSPHO1 block 79
Cc1c(/C(O)=C2/C(=O)C(=O)N(CCN3CCOCC3)C2c2ccccn2)cnn1-c1ccccc1 (stereo not drawn)	PHOSPHO1 block 60
Cc1cccc2c3nc4ccccc4nc3n(C)c12	VIM-2 inhibitor 9.7
CNC[C@@H](C)NC[C@@H](Cc1ccccc1)NCCc1ccccc1	VIM-2 inhibitor 12
CCOc1cc(CNCc2cccnc2)ccc1OCC(=O)NC(C)(C)C	PHOSPHO1 block 72.9
Cc1ccc(C(=O)O)cc1N1C(=O)c2cccc3c([N+](=O)[O-])ccc(c23)C1=O	IMP-1 inh 6.1
CCOC(=O)c1cc(S(=O)(=O)NCc2ccc3c(c2)OCO3)cn1C	PHOSPHO1 block 62
CCN1/C(=C/C=C/c2oc3ccc(-c4ccccc4)cc3[n+]2CC)Oc2ccc(-c3ccccc3)cc21	IMP-1 inh 4.6
CNC(=O)N(O)C1N(/N=C/c2c(F)cccc2Cl)C(=S)SC1(C)C (stereo not drawn)	none
CCCCN(C)C(=O)c1cc2c(s1)-c1ccccc1S(=O)(=O)C2	none
CCN(C(=O)COC(=O)c1ccc(-n2c(C)ccc2C)cc1)c1c(N)n(Cc2ccccc2)c(=O)[nH]c1=O	none (no result: VIM-2 inhibitor, PHOSPHO1 block, IMP-1 inh, CR mimetic SO)
NC(=O)NS(=O)(=O)Oc1ccccc1	none
CCOC(=O)c1c(C)[nH]c(C)c1C(=O)CSc1nnc(-c2ccncc2)n1C	PHOSPHO1 block 81.4
CC(C)Oc1ccc(S(=O)(=O)N2CCOCC2)cc1NC(=O)c1ccc(N2CCCC2=O)cc1	none
O=C(c1cncc(Br)c1)N1CCN(S(=O)(=O)c2ccc3ccccc3c2)CC1	none (no result: VIM-2 inhibitor, PHOSPHO1 block, IMP-1 inh)
CC(C)C(=O)Nc1nnc(SCC(=O)NCC2CCCO2)s1 (stereo not drawn)	none
Cc1snc(SCC(=O)c2ccc(Cl)cc2)c1C#N	PHOSPHO1 block 84
Cc1ccccc1C(=O)NNC(=S)NC(=O)c1ccc(Cl)cc1Cl	PHOSPHO1 block 99.7
COc1ccc(C(=O)Nc2ccc(NC(=O)Cc3ccccc3)cn2)cc1	none
CC(C)(C)c1cn(-c2ccc(Cl)cc2)c(=S)[nH]1	PHOSPHO1 block 74
C=CC[n+]1c(-c2ccc(OC)cc2)csc1NNC(=O)Nc1ccccc1	PHOSPHO1 block 66
Cc1nc(SCCc2nc3ccccc3[nH]2)c2oc3ccccc3c2n1	none (no result: VIM-2 inhibitor, PHOSPHO1 block, IMP-1 inh)
CCCn1c2ccccc2c2nnc(SC(CC)C(=O)Nc3sc4c(c3C#N)CCCC4)nc21 (stereo not drawn)	PHOSPHO1 block 61
CC1(C)NC(=O)N(CCC(=O)Nc2cc(C(F)(F)F)ccc2Cl)C1=O	none (no result: VIM-2 inhibitor, PHOSPHO1 block, IMP-1 inh)
O=C(CNC(=O)c1ccc(Br)cc1)OCc1cc([N+](=O)[O-])cc2c1OCOC2	PHOSPHO1 block 68.1
CCSc1nc(N2CCOCC2)c2c(c1C#N)CC(C)(C)N(C)C2	none
Cc1cc(C)c2c(N)c(C(=O)c3ccccc3)sc2n1	none (no result: PvdQ acylase)
COc1cccc(/C=N/Nc2nn3cnnc3c3ccccc23)c1	VIM-2 inhibitor 12
CCC(=O)N(C)CCc1cc2c(c(OC)c1/C=N/NC(=O)c1ccc(Br)cc1)OCO2	none
COc1cccc(CSc2nccn2C)c1	none (no result: PHOSPHO1 block)
CCCNS(=O)(=O)c1cc(Cl)ccc1OC	none
C1=CC2c3ccccc3NC(c3ccncc3)C2C1 (stereo not drawn)	PHOSPHO1 block 79
O=c1cc2c(nn1Cc1ccccc1)-c1ccccc1CC2	none
Cn1c(SCC(=O)NCc2cccs2)nnc1-c1ccncc1	PHOSPHO1 block 68.8

Screens: PubChem BioAssay, several laboratories
